In ChEMBL document CHEMBL1154477, “1,2,3-Triazol-carboxanilides and 1,2,3-triazol-(N-benzyl)-carboxamides as BK-potassium channel activators. XII” (Eur J Med Chem, 2008):

Key:
Assay type in all cases: tissue-based
[1] = molecular target: Calcium-activated potassium channel subunit alpha-1 (Rattus norvegicus) (UniProt Q62976); assay: (§1) Activation of BK channel in Wistar rat thoracic aorta assessed as relaxation of KCl-induced contraction
Method in brief: (§2)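 Endothelium-denuded aortic rings in Tyrode at 37 °C, gassed 95% O2/5% CO2. Denudation was confirmed by under 10% acetylcholine relaxation of KCl 20 mM tone. Rings were precontracted with KCl 20 mM, then given cumulative 3-fold increasing concentrations from 10 nM (DMSO stock, diluted in Tyrode). Efficacy was maximal relaxation as % of KCl tone; pIC50 was derived only when efficacy was ≥55%. 5-10 experiments.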

[2] = molecular target: Calcium-activated potassium channel subunit alpha-1 (Rattus norvegicus, UniProt Q62976); assay: as §1; method in brief: as §2
Calcium-activated potassium channel subunit alpha-1, sequence (Q62976 whole entry): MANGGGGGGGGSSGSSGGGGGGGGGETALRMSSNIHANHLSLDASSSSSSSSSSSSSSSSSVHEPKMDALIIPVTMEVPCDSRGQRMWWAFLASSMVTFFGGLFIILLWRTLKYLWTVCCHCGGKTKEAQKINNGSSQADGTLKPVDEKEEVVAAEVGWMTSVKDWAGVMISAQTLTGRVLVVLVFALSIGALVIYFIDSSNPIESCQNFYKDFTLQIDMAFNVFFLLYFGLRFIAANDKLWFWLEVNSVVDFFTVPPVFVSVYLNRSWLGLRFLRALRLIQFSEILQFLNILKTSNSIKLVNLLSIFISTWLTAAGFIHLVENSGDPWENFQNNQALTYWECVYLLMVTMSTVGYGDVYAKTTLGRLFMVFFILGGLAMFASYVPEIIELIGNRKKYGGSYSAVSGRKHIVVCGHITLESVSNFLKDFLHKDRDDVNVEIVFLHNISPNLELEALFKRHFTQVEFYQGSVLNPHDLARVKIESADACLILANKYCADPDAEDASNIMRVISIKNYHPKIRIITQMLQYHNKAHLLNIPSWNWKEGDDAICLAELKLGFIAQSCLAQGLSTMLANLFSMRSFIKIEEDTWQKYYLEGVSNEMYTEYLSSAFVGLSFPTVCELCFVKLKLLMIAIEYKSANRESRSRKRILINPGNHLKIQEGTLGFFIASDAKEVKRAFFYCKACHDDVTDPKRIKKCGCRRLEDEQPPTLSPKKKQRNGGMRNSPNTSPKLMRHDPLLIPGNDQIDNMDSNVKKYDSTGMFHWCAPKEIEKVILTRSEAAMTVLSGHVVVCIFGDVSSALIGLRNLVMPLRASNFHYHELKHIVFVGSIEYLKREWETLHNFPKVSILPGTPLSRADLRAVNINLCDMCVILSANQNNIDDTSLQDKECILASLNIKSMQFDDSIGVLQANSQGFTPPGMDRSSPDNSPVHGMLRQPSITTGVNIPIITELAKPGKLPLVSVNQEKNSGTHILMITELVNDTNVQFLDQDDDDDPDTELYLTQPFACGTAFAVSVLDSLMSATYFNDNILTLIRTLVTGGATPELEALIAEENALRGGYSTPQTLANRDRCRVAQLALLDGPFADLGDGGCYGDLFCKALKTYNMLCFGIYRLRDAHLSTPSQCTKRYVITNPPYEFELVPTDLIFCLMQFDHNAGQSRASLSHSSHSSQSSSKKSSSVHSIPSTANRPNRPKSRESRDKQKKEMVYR

[3] = molecular target: Calcium-activated potassium channel subunit alpha-1 (Rattus norvegicus) (UniProt Q62976); assay: Activation of BK channel in Wistar rat thoracic aorta assessed as relaxation of KCl-induced contraction in presence of potassium channel blocker TEAC
Method in brief: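 Endothelium-denuded aortic rings in gassed Tyrode at 37 °C, incubated with tetraethylammonium chloride 10 mM for 20 min before KCl 20 mM precontraction. Cumulative 3-fold increasing concentrations from 10 nM were added at the plateau. Relaxation was expressed as % of KCl tone, with pIC50 as the negative log molar concentration halving the tone. 5-10 experiments.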

Calcium-activated potassium channel subunit alpha-1 (Rattus norvegicus), sequence (Q62976 whole entry): as above

Compound | Emax [1] [%] | IC50 [2] [µM] | Emax [3] [%]
Cc1c(C(=O)NCc2ccccc2Cl)nnn1Cc1ccccc1O | 51 |  | 
Cc1c(C(=O)Nc2ccccc2)nnn1Cc1ccccc1O | 89 | 17.8 | 37
Cc1c(C(=O)NCc2ccccc2O)nnn1Cc1ccccc1F | 24 |  | 
Cc1c(C(=O)NCc2ccccc2O)nnn1Cc1ccccc1Cl | 49 |  | 
Cc1c(C(=O)NCc2ccccc2O)nnn1Cc1ccccc1O | 76 | 21.9 | 
Cc1c(C(=O)NCc2ccccc2)nnn1Cc1ccccc1O | 48 |  | 
O=c1[nH]c2cc(C(F)(F)F)ccc2n1-c1cc(C(F)(F)F)ccc1O | 94 | 5.13 | 
Cc1c(C(=O)Nc2ccc(Cl)cc2)nnn1Cc1ccccc1O | 53 |  | 
Cc1c(C(=O)Nc2ccccc2O)nnn1Cc1ccccc1O | 81 | 20.4 | 
Cc1c(C(=O)Nc2ccccc2O)nnn1Cc1ccccc1F | 35 |  | 
Cc1c(C(=O)Nc2ccccc2O)nnn1Cc1ccccc1Cl | 52 |  | 
